Measured values: ChEMBL document CHEMBL4130487, “A pentanoic acid derivative targeting matrix metalloproteinase-2 (MMP-2) induces apoptosis in a chronic myeloid leukemia cell line” (Eur J Med Chem, 2017)
pIC50: −log10 of the molar value.

Experiments:
K562 [1] = test: Induction of apoptosis in human K562 cells assessed as increase in late apoptotic cells at 2.5 to 10 uM after 48 hrs by Annexin V-FITC/propidium iodide staining based flow cytometry relative to control; type: functional
K562 [2] = test: Cell cycle arrest in human K562 cells assessed as accumulation at G1-phase at 2.5 uM after 24 hrs by propidium iodide staining based flow cytometry (reference value: 27.5%)
K562 [3] = test: Cell cycle arrest in human K562 cells assessed as accumulation at sub-G1 phase at 10 uM after 48 hrs by propidium iodide staining based flow cytometry (reference value: 1%); type: functional
K562 [4] = test: Downregulation of MMP2 protein expression in human K562 cells assessed as MMP2 negative population at 2.5 uM after 48 hrs by FITC staining based flow cytometry (reference value: 1.6%)
K562 [5] = test: Downregulation of MMP2 protein expression in human K562 cells assessed as MMP2 negative population at 10 uM after 48 hrs by FITC staining based flow cytometry (reference value: 1.6%)
K562 [6] = test: Cell cycle arrest in human K562 cells assessed as accumulation at G1/S-phase at 10 uM after 24 hrs by propidium iodide staining based flow cytometry (reference value: 21.8%)
K562 [7] = test: Induction of apoptosis in human K562 cells assessed as early apoptotic cells at 10 uM after 48 hrs by Annexin V-FITC/propidium iodide staining based flow cytometry (reference value: 9.6%); type: functional
K562 [8] = test: Cytotoxicity against human K562 cells assessed as reduction in cell viability after 48 hrs by MTT assay; type: functional, cell-based; settings: K562, 48 h
Procedure, shortened: (§1)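 A549, MDA-MB-231, K562, U937 and PBMC (PBMC from healthy donors) seeded at 1×10^3 cells/well and left 24 h, then exposed to compounds for 48 h at 37 °C, 5% CO2. Adherent lines were grown in DMEM, the others in RPMI-1640 with 10% heat-inactivated FBS. MTT read-out; viability expressed as % of untreated control. IC50 taken as the concentration giving 50% viability loss.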

K562 [9] = test: Cell cycle arrest in human K562 cells assessed as accumulation at G1/S-phase at 2.5 uM after 24 hrs by propidium iodide staining based flow cytometry (reference value: 21.8%)
K562 [10] = test: Induction of apoptosis in human K562 cells assessed as late apoptotic cells at 10 uM after 48 hrs by Annexin V-FITC/propidium iodide staining based flow cytometry (reference value: 0.3%); type: functional
K562 [11] = test: Induction of apoptosis in human K562 cells assessed as live cells at 5 uM after 48 hrs by Annexin V-FITC/propidium iodide staining based flow cytometry (reference value: 90.1%); type: functional
K562 [12] = test: Cell cycle arrest in human K562 cells assessed as accumulation at G2/M-phase at 10 uM after 24 hrs by propidium iodide staining based flow cytometry (reference value: 35.3%)
K562 [13] = test: Downregulation of MMP2 protein expression in human K562 cells assessed as MMP2 positive population at 2.5 uM after 48 hrs by FITC staining based flow cytometry (reference value: 98.4%)
[14] = molecular target: Matrix metalloproteinase-9 (Homo sapiens, UniProt P14780); test: Inhibition of recombinant human MMP9 (Phe107 to Pro449 residues) expressed in Escherichia coli using Ac-Pro-Leu-Gly-S-Leu-Leu-Gly-OEt as substrate after 1 hr measured at 1 min time interval for 30 mins by microplate photometric method
Chain of Matrix metalloproteinase-9 (P14780 whole entry): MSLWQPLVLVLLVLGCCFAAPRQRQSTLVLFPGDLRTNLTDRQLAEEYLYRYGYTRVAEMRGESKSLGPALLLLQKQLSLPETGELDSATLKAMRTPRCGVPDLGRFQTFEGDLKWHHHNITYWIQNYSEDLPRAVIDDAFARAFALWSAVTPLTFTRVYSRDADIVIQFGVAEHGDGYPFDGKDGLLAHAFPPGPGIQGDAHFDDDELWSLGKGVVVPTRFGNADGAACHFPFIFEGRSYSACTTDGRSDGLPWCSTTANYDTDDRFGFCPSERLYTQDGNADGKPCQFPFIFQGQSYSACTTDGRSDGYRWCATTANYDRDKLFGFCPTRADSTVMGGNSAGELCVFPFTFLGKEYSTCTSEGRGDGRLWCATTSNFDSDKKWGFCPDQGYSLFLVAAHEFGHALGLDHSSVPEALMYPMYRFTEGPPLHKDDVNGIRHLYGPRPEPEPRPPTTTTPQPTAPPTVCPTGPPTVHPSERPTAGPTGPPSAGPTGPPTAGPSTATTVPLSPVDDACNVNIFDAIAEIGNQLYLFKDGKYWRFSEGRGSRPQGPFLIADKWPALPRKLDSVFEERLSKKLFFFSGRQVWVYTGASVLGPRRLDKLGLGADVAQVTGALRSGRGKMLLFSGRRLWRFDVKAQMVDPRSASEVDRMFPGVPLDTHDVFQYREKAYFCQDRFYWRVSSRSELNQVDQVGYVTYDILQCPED
Procedure, shortened: (§2)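 Commercial MMP kits; compound preincubated with enzyme before chromogenic substrate was added. Reactions at 37 °C for 1 h, with at least six inhibitor concentrations in triplicate. Absorbance at 410 nm read every 1 min for 30 min. NNGH used as reference inhibitor. IC50 taken from semi-logarithmic dose-response plots.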

K562 [15] = test: Cell cycle arrest in human K562 cells assessed as accumulation at sub-G1 phase at 2.5 uM after 24 hrs by propidium iodide staining based flow cytometry (reference value: 1%)
MDA-MB-231 = test: Cytotoxicity against human MDA-MB-231 cells assessed as reduction in cell viability after 48 hrs by MTT assay; type: functional, cell-based; settings: MDA-MB-231, 48 h; procedure, shortened: as §1
[16] = molecular target: Macrophage metalloelastase (Homo sapiens, UniProt P39900); test: Inhibition of recombinant human MMP12 (Phe99 to Leu271 residues) expressed in Escherichia coli using Ac-Pro-Leu-Gly-S-Leu-Leu-Gly-OEt as substrate after 1 hr measured at 1 min time interval for 30 mins by microplate photometric method; procedure, shortened: as §2
Chain of Macrophage metalloelastase (P39900 whole entry): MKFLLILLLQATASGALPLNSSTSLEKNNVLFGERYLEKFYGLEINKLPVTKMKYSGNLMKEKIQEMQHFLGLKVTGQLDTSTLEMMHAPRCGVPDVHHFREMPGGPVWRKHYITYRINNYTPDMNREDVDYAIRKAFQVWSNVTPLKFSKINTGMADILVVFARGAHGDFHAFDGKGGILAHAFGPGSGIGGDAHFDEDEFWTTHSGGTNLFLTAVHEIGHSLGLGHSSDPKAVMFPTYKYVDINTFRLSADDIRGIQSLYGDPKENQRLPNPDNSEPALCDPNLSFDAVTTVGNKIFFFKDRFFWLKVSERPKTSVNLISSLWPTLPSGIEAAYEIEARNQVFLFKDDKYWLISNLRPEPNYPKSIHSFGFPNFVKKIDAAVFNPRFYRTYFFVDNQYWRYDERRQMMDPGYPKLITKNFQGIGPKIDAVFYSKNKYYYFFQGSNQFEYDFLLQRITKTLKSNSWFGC

Neutrophil collagenase = Neutrophil collagenase (Homo sapiens, UniProt P22894); test: Inhibition of recombinant human MMP8 (Phe99 to Gln269 residues) expressed in Escherichia coli using Ac-Pro-Leu-Gly-S-Leu-Leu-Gly-OEt as substrate after 1 hr measured at 1 min time interval for 30 mins by microplate photometric method; procedure, shortened: as §2
Chain of Neutrophil collagenase (P22894 whole entry): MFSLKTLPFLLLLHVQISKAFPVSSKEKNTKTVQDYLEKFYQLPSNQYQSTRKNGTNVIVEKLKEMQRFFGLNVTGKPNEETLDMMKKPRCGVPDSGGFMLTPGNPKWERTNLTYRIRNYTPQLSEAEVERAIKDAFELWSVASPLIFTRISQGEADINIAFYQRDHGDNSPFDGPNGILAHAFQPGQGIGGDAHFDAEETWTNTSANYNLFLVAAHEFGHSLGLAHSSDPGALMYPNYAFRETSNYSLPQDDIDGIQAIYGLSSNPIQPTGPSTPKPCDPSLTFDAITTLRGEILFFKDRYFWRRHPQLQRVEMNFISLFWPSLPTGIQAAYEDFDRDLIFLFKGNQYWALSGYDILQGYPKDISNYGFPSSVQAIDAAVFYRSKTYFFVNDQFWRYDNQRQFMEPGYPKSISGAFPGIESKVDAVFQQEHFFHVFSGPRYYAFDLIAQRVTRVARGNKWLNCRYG

K562 [17] = test: Downregulation of MMP2 protein expression in human K562 cells assessed as MMP2 positive population at 10 uM after 48 hrs by FITC staining based flow cytometry (reference value: 98.4%)
K562 [18] = test: Cell cycle arrest in human K562 cells assessed as accumulation at sub-G1 phase at 5 uM after 24 hrs by propidium iodide staining based flow cytometry (reference value: 1%)
K562 [19] = test: Induction of apoptosis in human K562 cells assessed as late apoptotic cells at 2.5 uM after 48 hrs by Annexin V-FITC/propidium iodide staining based flow cytometry (reference value: 0.3%); type: functional
K562 [20] = test: Downregulation of MMP2 protein expression in human K562 cells assessed as MMP2 positive population at 5 uM after 48 hrs by FITC staining based flow cytometry (reference value: 98.4%)
K562 [21] = test: Cell cycle arrest in human K562 cells assessed as accumulation at G2/M-phase at 2.5 uM after 24 hrs by propidium iodide staining based flow cytometry (reference value: 35.3%)
K562 [22] = test: Anti-invasive activity against human K562 cells at 5 uM after 24 hrs by CyQuantGR dye based fluorimetric QCM EC matrix assay relative to control; type: functional; settings: K562, 24 h
Procedure, shortened: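 K562 cells (1X10^6 cells/ml) starved overnight in FBS-free medium, then placed in inserts in FBS-free medium with 5% BSA, with 5% FBS medium below as chemoattractant. Treated at 2.5, 5 and 10 μM in triplicate for 24 h alongside an untreated control. Invaded cells were detached, stained with CyQuantGR and read by fluorescence (ex 480/em 520 nm). Results given as % of control, mean ± SD.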

Compound: CCCCCNC(=O)CC[C@H](NS(=O)(=O)c1ccc([N+](=O)[O-])cc1)C(=O)O
- fold change (FC) (K562 [1]): <=300
- Activity (K562 [2]): 30.7%
- Activity (K562 [3]): 4.6%
- Activity (K562 [4]): 73.7%
- Activity (K562 [5]): 84.4%
- Activity (K562 [6]): 14%
- Activity (K562 [7]): 15.4%
- pIC50 (K562 [8]): 4.75
- Activity (K562 [9]): 20%
- Activity (K562 [10]): 10.3%
- Activity (K562 [11]): 76%
- Activity (K562 [12]): 23.1%
- Activity (K562 [13]): 26.3%
- pIC50 [14]: 5.17
- Activity (K562 [15]): 1.4%
- pIC50 (MDA-MB-231): 3.79
- pIC50 [16]: 3.31
- pIC50 (Neutrophil collagenase): < 3.30
- Activity (K562 [17]): 15.6%
- Activity (K562 [18]): 2.4%
- Activity (K562 [19]): 11.6%
- Activity (K562 [20]): 18.9%
- Activity (K562 [21]): 36%
- inhibition at 5 µM (K562 [22]): 14.2%
